4 compounds from ChEMBL document CHEMBL4304816, “A Novel Biphenyl-based Chemotype of Retinoid X Receptor Ligands Enables Subtype and Heterodimer Preferences” (ACS Med Chem Lett, 2019) can be followed below.

Common to all, as to assay type: cell-based
Experiment [1] has as its target T1, Retinoic acid receptor RXR-gamma (Homo sapiens, UniProt P48443).
T1 sequence (P48443 whole entry): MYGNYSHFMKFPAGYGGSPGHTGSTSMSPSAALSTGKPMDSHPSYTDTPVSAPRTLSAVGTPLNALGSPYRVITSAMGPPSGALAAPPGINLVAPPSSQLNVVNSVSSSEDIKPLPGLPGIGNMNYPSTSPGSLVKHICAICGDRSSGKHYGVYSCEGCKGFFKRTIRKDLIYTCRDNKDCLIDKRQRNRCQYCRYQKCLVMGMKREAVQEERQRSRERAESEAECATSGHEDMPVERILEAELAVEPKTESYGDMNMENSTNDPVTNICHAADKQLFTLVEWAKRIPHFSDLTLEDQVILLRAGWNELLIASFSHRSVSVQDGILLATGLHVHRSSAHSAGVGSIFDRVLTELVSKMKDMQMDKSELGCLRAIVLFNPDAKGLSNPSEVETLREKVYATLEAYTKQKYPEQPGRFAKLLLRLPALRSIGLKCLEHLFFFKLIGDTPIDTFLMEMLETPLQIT
As to the kind of experiment: Agonist activity at Gal4-LBD fused RXRgamma (unknown origin) expressed in HEK293T cells after 14 to 16 hrs by dual-Glo luciferase assay. The procedure, abridged: (§1)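 Gal4-hybrid RXRα/β/γ reporter gene assays in HEK293T cells. Fold activation is the maximal fold activation versus 0.1% DMSO.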

Experiment [2] addresses T2, Retinoic acid receptor RXR-alpha (Homo sapiens, UniProt P19793).
T2 sequence (P19793 whole entry): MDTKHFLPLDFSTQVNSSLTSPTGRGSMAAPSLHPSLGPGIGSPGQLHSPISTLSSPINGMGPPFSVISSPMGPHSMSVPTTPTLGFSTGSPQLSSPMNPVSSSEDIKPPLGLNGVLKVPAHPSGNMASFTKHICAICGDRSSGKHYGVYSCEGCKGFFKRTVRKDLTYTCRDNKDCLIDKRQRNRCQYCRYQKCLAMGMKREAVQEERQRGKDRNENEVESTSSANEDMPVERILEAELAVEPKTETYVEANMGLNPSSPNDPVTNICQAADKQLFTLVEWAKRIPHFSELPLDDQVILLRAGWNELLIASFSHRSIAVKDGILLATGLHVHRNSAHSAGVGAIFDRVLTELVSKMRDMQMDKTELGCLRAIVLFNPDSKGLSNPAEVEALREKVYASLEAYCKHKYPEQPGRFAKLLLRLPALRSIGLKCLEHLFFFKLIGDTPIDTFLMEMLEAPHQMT
As to the kind of experiment: Agonist activity at Gal4-LBD fused RXRalpha (unknown origin) expressed in HEK293T cells after 14 to 16 hrs by dual-Glo luciferase assay. The gist of the method: as §1

Experiment [3] addresses T3, Retinoic acid receptor RXR-beta (Homo sapiens) (UniProt P28702).
T3 sequence (whole entry): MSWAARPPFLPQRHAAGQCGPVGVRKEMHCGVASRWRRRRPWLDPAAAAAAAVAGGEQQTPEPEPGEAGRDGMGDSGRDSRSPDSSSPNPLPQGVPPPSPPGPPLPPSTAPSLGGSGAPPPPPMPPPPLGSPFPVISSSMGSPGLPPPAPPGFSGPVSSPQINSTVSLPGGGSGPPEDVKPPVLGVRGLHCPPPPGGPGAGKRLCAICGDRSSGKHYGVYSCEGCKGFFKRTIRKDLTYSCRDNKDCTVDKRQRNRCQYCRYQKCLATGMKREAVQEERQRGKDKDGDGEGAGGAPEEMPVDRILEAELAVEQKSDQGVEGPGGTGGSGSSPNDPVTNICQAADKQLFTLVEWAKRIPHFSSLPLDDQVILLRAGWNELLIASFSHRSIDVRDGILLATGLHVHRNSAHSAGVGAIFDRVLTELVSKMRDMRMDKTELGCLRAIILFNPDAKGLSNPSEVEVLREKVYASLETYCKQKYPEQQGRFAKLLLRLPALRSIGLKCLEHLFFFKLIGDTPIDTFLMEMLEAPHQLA
As to the kind of experiment: Agonist activity at Gal4-LBD fused RXRbeta (unknown origin) expressed in HEK293T cells assessed as fold activation at 20 uM after 14 to 16 hrs by dual-Glo luciferase assay relative to untreated control. The gist of the method: as §1

For experiment [4], the target named is T4, Retinoic acid receptor RXR-alpha (Homo sapiens) (UniProt P19793).
T4 sequence (whole entry): T2 sequence (P19793 whole entry)
As to the kind of experiment: Agonist activity at Gal4-LBD fused RXRalpha (unknown origin) expressed in HEK293T cells assessed as fold activation after 14 to 16 hrs by dual-Glo luciferase assay relative to untreated control. The gist of the method: as §1

Experiment [5] deals with T5, Retinoic acid receptor RXR-beta (Homo sapiens, UniProt P28702).
T5 sequence (P28702 whole entry): T3 sequence (whole entry)
As to the kind of experiment: Agonist activity at Gal4-LBD fused RXRbeta (unknown origin) expressed in HEK293T cells after 14 to 16 hrs by dual-Glo luciferase assay. The gist of the method: as §1

For experiment [6], the target named is T4, Retinoic acid receptor RXR-alpha (Homo sapiens). As to the kind of experiment: Agonist activity at Gal4-LBD fused RXRalpha (unknown origin) expressed in HEK293T cells assessed as fold activation at 20 uM after 14 to 16 hrs by dual-Glo luciferase assay relative to untreated control. The procedure, abridged: as §1
For experiment [7], the target named is T3, Retinoic acid receptor RXR-beta (Homo sapiens). As to the kind of experiment: Agonist activity at Gal4-LBD fused RXRbeta (unknown origin) expressed in HEK293T cells assessed as fold activation after 14 to 16 hrs by dual-Glo luciferase assay relative to untreated control. The procedure, abridged: as §1
Experiment [8] addresses T6, Retinoic acid receptor RXR-gamma (Homo sapiens) (UniProt P48443).
T6 sequence (whole entry): T1 sequence (P48443 whole entry)
As to the kind of experiment: Agonist activity at Gal4-LBD fused RXRgamma (unknown origin) expressed in HEK293T cells assessed as fold activation at 20 uM after 14 to 16 hrs by dual-Glo luciferase assay relative to untreated control. The gist of the method: as §1

The target in experiment [9] is T3, Retinoic acid receptor RXR-beta (Homo sapiens). As to the kind of experiment: Agonist activity at Gal4-LBD fused RXRbeta (unknown origin) expressed in HEK293T cells assessed as fold activation at 30 uM after 14 to 16 hrs by dual-Glo luciferase assay relative to untreated control. The gist of the method:
as §1

Experiment [10] deals with T4, Retinoic acid receptor RXR-alpha (Homo sapiens). As to the kind of experiment: Agonist activity at Gal4-LBD fused RXRalpha (unknown origin) expressed in HEK293T cells assessed as fold activation at 30 uM after 14 to 16 hrs by dual-Glo luciferase assay relative to untreated control. The gist of the method:
as §1

The target in experiment [11] is T6, Retinoic acid receptor RXR-gamma (Homo sapiens). As to the kind of experiment: Agonist activity at Gal4-LBD fused RXRgamma (unknown origin) expressed in HEK293T cells assessed as fold activation at 30 uM after 14 to 16 hrs by dual-Glo luciferase assay relative to untreated control. The gist of the method:
as §1

For experiment [12] the target is unchanged. As to the kind of experiment: Agonist activity at Gal4-LBD fused RXRgamma (unknown origin) expressed in HEK293T cells at 30 uM after 14 to 16 hrs by dual-Glo luciferase assay.
In experiment [13] the target is T3, Retinoic acid receptor RXR-beta (Homo sapiens). As to the kind of experiment: Agonist activity at Gal4-LBD fused RXRbeta (unknown origin) expressed in HEK293T cells at 10 uM after 14 to 16 hrs by dual-Glo luciferase assay.
Experiment [14] addresses T6, Retinoic acid receptor RXR-gamma (Homo sapiens). As to the kind of experiment: Agonist activity at Gal4-LBD fused RXRgamma (unknown origin) expressed in HEK293T cells at 10 uM after 14 to 16 hrs by dual-Glo luciferase assay.
Experiment [15] concerns the target T4, Retinoic acid receptor RXR-alpha (Homo sapiens). As to the kind of experiment: Agonist activity at Gal4-LBD fused RXRalpha (unknown origin) expressed in HEK293T cells at 10 uM after 14 to 16 hrs by dual-Glo luciferase assay.
A short description of experiment [16]: Agonist activity at full-length human RXR/LXR expressed in HEK293T cells at 25 uM after 14 to 16 hrs by dual-glo luciferase reporter gene assay relative to untreated control. As to conditions: HEK-293T, read-out: Activity. The gist of the method:
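RXR:LXR or RXR:PPARγ heterodimer reporter assay with test compound alone. Activation expressed relative to 0.1% DMSO vehicle. Three independent experiments, each in duplicate; mean reported.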
(A reporter such as luciferase makes a cellular process visible.)

A short description of experiment [17]: Agonist activity at full-length human RXR/LXR expressed in HEK293T cells at 25 uM after 14 to 16 hrs in presence of 1 uM T0901317 by dual-glo luciferase reporter gene assay relative to T0901317. As to conditions: HEK-293T, read-out: Activity. The gist of the method:
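Synergy format: the test compound was co-applied with the partner-receptor reference agonist at 1 μM, either T0901317 (RXR:LXR) or rosiglitazone (RXR:PPARγ). Relative synergistic activation was derived from three independent experiments, each in duplicate; mean reported.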

For experiment [18], the species on record is Homo sapiens. As to the kind of experiment: Agonist activity at full-length human PPARgamma/RXR expressed in HEK293T cells at 25 uM after 14 to 16 hrs by dual-glo luciferase reporter gene assay relative to untreated control. The procedure, abridged:
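RXR:PPARγ heterodimer reporter assay in HEK293T cells with test compound alone. Mean relative activation is taken versus 0.1% DMSO, from three independent experiments each run in duplicate.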

In general, EC50 refers to the midpoint of the concentration-response curve.

Activity calls are given as the source filed them. No cut-off for these calls is given here.

On to `O=C(O)c1ccc(-c2cc(Cl)cc(Cl)c2)cc1`, for which the concentration for a half-maximal effect (EC50) in [1] was over 30 µM; in [2], 9.3 µM; in [5], 13 µM. Also, the fold change (FC) in experiment [3] amounted to 60; in [4], 38; in experiment [6] it was 33; in experiment [7], 68; in [8] it was 3.
For `Cc1cc(C)cc(-c2ccc(C(=O)O)cc2)c1`, the fold change (FC) turned out to be 74 in experiment [9]; 26 in experiment [4]; 25 in experiment [10]; 2 in [11]; 97 in [7]. In addition, the EC50 came to 9.6 µM in experiment [2] and 18.6 µM in [5]. In addition, the Activity entry in experiment [12] is “inactive”.
Consider `CC(C)(C)c1cc(-c2ccc(C(=O)O)cn2)cc(C(C)(C)C)c1`, for which the Activity result in experiment [13], in experiment [14] and in experiment [15] was “inactive” each time.
With `O=C(O)c1cccc(-c2cc(Cl)cc(Cl)c2)c1`, the activity at 25 µM turned out to be 67% in experiment [16] and 42% in experiment [17]. In addition, the half-maximal effective concentration (EC50) is 15.5 µM in experiment [2] and 13.1 µM in experiment [5]. This compound returned an Activity in experiment [18] of 82%. The Activity entry in [12] is “inactive”.
